We go through twelve molecules from PubChem BioAssay.

Experiment [1] is described as follows: reduced viability of SK-BR-3 breast cancer cells – cell-based, 24 h, human, pilot screen (AID 572;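 active means viability at or below 10% of carrier control in both of two separate runs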;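 further: compound exposure lasted between 18 and 24 h rather than exactly 24 h; 100% = carrier-treated control wells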). The settings on record: SK-BR-3 viability, CellTiter-Glo luminescence, at 10 µM, stronger effect = lower value.
The nature of experiment [2]: HUVEC growth inhibition – cell-based, human, primary screen (AID 575;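 active means viability at or below 30% in both replicate assays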;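 further: 100% = median of untreated cell wells with 0.1% DMSO on each plate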). The settings on record: HUVEC proliferation, CellTiter-Glo luminescence, 72 h; at 10 µM; stronger effect = lower value. The procedure, abridged: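 Test system: primary human umbilical vein endothelial cells; medium: endothelial basal medium with 2% FBS plus growth supplements; dosing: 10 µM compound only; times: 72 h treatment at 37 °C; signal: CTG luminescence; read-out: % viability relative to median vehicle-well signal on each plate; control set: vehicle and MePR control wells; plate: 384-well, collagen-coated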

Experiment [3] is described as follows: H69AR cell proliferation blockers – human, duplicate replicates, primary screen (AID 580;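 active means viability at or under a set limit in both replicates, limit being median viability minus 3 SD, cut at about 48% in these data, passing the limit was not always enough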;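 further: 100% = mean luminescence of untreated wells and 0% = no signal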). The settings on record: H69AR lung tumor cells viability, ATP luminescence, 72 h; at 10 µM; stronger effect = lower value.
Experiment [4] is described as follows: MRP1 drug-resistance reversers in H69AR cells – cell-based, doxorubicin co-treatment, pilot screen (AID 601). As to conditions: CellTiter-Glo, 72 h, at 10 µM; for differential viability (reversal): stronger effect = higher value.
Experiment [5] can be described thus: yeast transport mutant growth inhibition pilot in 384-well plates, post-Golgi transport modulator project (AID 636; in the data active means inhibition above about 31%). The settings on record: absorbance 615 nm, about 18 h, stronger effect = higher value.
Experiment [6] in a line: growth suppression of yeast trafficking mutant, preliminary HTS, modulators of trafficking downstream of Golgi apparatus project, 1536-format plate, OD 615 nm (AID 637; in the data active means inhibition above about 30%). As to conditions: yeast transport mutant growth, absorbance 615 nm, 18 h; stronger effect = higher value.
The mark [7] stands for this setting: H69AR cells + 2 uM doxorubicin, measured here: viability with 2 uM doxorubicin, stronger effect = lower value.
Where [8] appears, read: H69AR cells, compound alone cytotoxicity.

The source made the active and inactive calls.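 How the source made its calls, unless noted: active means viability loss from added drug above about 55%, and viability with drug at most 40%, in both replicates (limit read from the data, passing the limit was not always enough); inconclusive means both conditions met in only one replicate; inactive means neither replicate meets both conditions.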

For `Nc1nc2c(ncn2COCCO)c(=O)[nH]1`, the viability in experiment [1] is 97% (inactive); in experiment [2], 86.9% (inactive); in experiment [3], 98.9% (inactive); in experiment [4] (setting [7]) it was 95.5%; in experiment [4] (setting [8]) it was 98.9%. For the same molecule, the differential viability (reversal) in experiment [4] (H69AR cells + 2 uM doxorubicin) is 3.38% (inactive). For the same molecule, the figures for the inhibition in experiment [5] and in experiment [6] were 0.65% (inactive) and 3% (inactive), respectively.

As for `CCCn1c(SCC(=O)NC(=O)NCc2ccco2)n[nH]c1=O`, the viability in experiment [1] is 101% (inactive); in experiment [2] it was 90.4% (inactive); in experiment [3], 96.6% (inactive); in experiment [4] (setting [7]), 95.1%; in experiment [4] (setting [8]) it was 96.6%. Further, in experiment [4] (H69AR cells + 2 uM doxorubicin), the differential viability (reversal) was 1.45% (inactive). Also, the inhibition in experiment [5] was -2.8% (inactive); in experiment [6], -3.64% (inactive).

For the molecule `CC(=O)c1ccccc1NS(=O)(=O)c1c(C)nn(-c2ccccc2)c1C`, the viability is 99% (inactive) in experiment [1]; 77.6% (inactive) in experiment [2]; 88.3% (inactive) in experiment [3]; 93.3% in experiment [4] (setting [7]); 88.3% in experiment [4] (setting [8]). The differential viability (reversal) in experiment [4] (H69AR cells + 2 uM doxorubicin) was -5% (inactive). Further, the figures for the inhibition in experiment [5] and in experiment [6] were -3.11% (inactive) and -4.55% (inactive), respectively.

Take `O=C(O)C1CCCCC1C(=O)Nc1ccccn1` (stereo unspecified): the viability was 115% (inactive) in experiment [1]; 93.9% (inactive) in experiment [2]; 108% (inactive) in experiment [3]; 99.4% in experiment [4] (setting [7]); 108% in experiment [4] (setting [8]). Also, the differential viability (reversal) in experiment [4] (H69AR cells + 2 uM doxorubicin) was 8.84% (inactive). Besides, the inhibition is -4.52% (inactive) in experiment [5] and -4.73% (inactive) in experiment [6].

`CSc1c(CC(=O)NCCO)n(C)c2ccccc12`: the viability in experiment [1] was 108% (inactive); in experiment [2], 111% (inactive); in experiment [3], 102% (inactive); in experiment [4] (setting [7]), 93.1%; in experiment [4] (setting [8]), 102%. For the same molecule, the differential viability (reversal) in experiment [4] (H69AR cells + 2 uM doxorubicin) is 9.3% (inactive). For the same molecule, the inhibition in experiment [5] is -4.13% (inactive); in experiment [6] it was 0.91% (inactive).

Turning to `COc1ccccc1N1CCN(C(=O)CSc2nc3ncnc(N)c3[nH]2)CC1`, the viability in experiment [1] is 110% (inactive); in experiment [2] it was 96.6% (inactive); in experiment [3] it was 92.8% (inactive); in experiment [4] (setting [7]), 89.3%; in experiment [4] (setting [8]), 92.8%. The differential viability (reversal) in experiment [4] (H69AR cells + 2 uM doxorubicin) was 3.56% (inactive). Moreover, the inhibition in experiment [5] was -4.29% (inactive); in experiment [6], -1.31% (inactive).

With `Cc1occc1C(=O)Nc1ccc(S(=O)(=O)N2CCN(C)CC2)cc1`, the viability in experiment [1] is 71% (inactive); in experiment [2] it was 89.2% (inactive); in experiment [3], 90.4% (inactive); in experiment [4] (setting [7]) it was 84.5%; in experiment [4] (setting [8]) it was 90.4%. For the same molecule, the differential viability (reversal) in experiment [4] (H69AR cells + 2 uM doxorubicin) was 5.85% (inactive). In addition, the values for the inhibition in experiment [5] and in experiment [6] were -3.01% (inactive) and 1.82% (inactive), respectively.

For the molecule `CCOC(=O)N1CCC(N(CCCOC)C(=O)Nc2ccc(CC)cc2)CC1`, the viability is 106% (inactive) in experiment [1]; 92.7% (inactive) in experiment [2]; 98.9% (inactive) in experiment [3]; 86% in experiment [4] (setting [7]); 98.9% in experiment [4] (setting [8]). Moreover, the differential viability (reversal) in experiment [4] (H69AR cells + 2 uM doxorubicin) is 13% (inactive). Moreover, the inhibition in experiment [5] is -0.26% (inactive); in experiment [6] it was -2.3% (inactive).

Consider `CC(=O)c1ccc(N2CCN(C(=O)c3cc(C)on3)CC2)cc1`, for which the viability in experiment [1] is 100% (inactive); in experiment [2], 97.7% (inactive); in experiment [3], 111% (inactive); in experiment [4] (setting [7]), 98.9%; in experiment [4] (setting [8]), 111%. Besides, the differential viability (reversal) in experiment [4] (H69AR cells + 2 uM doxorubicin) was 12.4% (inactive). The inhibition in experiment [5] is -6.99% (inactive); in experiment [6], -3.82% (inactive).

In the case of `CCOC(=O)Cc1csc(NC(=O)c2cccc(OC)c2)n1`, the viability in experiment [1] is 75% (inactive); in experiment [2], 104% (inactive); in experiment [3] it was 103% (inactive); in experiment [4] (setting [7]), 102%; in experiment [4] (setting [8]), 103%. Moreover, the differential viability (reversal) in experiment [4] (H69AR cells + 2 uM doxorubicin) was 0.32% (inactive). For the same molecule, the results for the inhibition in experiment [5] and in experiment [6] were -5.75% (inactive) and -5.64% (inactive), respectively.

For `Cc1[nH]nc2c1C(c1ccc(F)cc1)C1=C(CC(C)(C)CC1=O)N2` (stereo unspecified), the viability was 126% (inactive) in experiment [1]; 102% (inactive) in experiment [2]; 87.4% (inactive) in experiment [3]; 87.8% in experiment [4] (setting [7]); 87.4% in experiment [4] (setting [8]). Besides, the differential viability (reversal) in experiment [4] (H69AR cells + 2 uM doxorubicin) is -0.39% (inactive). For the same molecule, the figures for the inhibition in experiment [5] and in experiment [6] were -5.14% (inactive) and 3.97% (inactive), respectively.

As for `COc1ccc(OCC(=O)Nc2ccc(N3CCOCC3)c(Cl)c2)cc1`, the viability in experiment [1] was 99% (inactive); in experiment [2] it was 96.1% (inactive); in experiment [3] it was 90.3% (inactive); in experiment [4] (setting [7]), 88.2%; in experiment [4] (setting [8]), 90.3%. For the same molecule, the differential viability (reversal) in experiment [4] (H69AR cells + 2 uM doxorubicin) was 2.16% (inactive). The inhibition is -4.25% (inactive) in experiment [5] and -2.1% (inactive) in experiment [6].
